Screens from PubChem BioAssay.
Compounds with a hit are over-represented: about 1.2% of the library has one in this group of screens.
NSD2 inh: NSD2 histone methyltransferase inhibitors, primary screen, biochemical, AlphaScreen, single concentration, set 2 | NSD2 peptide methylation, 120 min | inhibition, % at 12.5 µM | 310,000 compounds, 0.54% hits | AID 743445, 2014; in the data active means inhibition above about 50%
Target sequence (O96028 whole entry, looked up): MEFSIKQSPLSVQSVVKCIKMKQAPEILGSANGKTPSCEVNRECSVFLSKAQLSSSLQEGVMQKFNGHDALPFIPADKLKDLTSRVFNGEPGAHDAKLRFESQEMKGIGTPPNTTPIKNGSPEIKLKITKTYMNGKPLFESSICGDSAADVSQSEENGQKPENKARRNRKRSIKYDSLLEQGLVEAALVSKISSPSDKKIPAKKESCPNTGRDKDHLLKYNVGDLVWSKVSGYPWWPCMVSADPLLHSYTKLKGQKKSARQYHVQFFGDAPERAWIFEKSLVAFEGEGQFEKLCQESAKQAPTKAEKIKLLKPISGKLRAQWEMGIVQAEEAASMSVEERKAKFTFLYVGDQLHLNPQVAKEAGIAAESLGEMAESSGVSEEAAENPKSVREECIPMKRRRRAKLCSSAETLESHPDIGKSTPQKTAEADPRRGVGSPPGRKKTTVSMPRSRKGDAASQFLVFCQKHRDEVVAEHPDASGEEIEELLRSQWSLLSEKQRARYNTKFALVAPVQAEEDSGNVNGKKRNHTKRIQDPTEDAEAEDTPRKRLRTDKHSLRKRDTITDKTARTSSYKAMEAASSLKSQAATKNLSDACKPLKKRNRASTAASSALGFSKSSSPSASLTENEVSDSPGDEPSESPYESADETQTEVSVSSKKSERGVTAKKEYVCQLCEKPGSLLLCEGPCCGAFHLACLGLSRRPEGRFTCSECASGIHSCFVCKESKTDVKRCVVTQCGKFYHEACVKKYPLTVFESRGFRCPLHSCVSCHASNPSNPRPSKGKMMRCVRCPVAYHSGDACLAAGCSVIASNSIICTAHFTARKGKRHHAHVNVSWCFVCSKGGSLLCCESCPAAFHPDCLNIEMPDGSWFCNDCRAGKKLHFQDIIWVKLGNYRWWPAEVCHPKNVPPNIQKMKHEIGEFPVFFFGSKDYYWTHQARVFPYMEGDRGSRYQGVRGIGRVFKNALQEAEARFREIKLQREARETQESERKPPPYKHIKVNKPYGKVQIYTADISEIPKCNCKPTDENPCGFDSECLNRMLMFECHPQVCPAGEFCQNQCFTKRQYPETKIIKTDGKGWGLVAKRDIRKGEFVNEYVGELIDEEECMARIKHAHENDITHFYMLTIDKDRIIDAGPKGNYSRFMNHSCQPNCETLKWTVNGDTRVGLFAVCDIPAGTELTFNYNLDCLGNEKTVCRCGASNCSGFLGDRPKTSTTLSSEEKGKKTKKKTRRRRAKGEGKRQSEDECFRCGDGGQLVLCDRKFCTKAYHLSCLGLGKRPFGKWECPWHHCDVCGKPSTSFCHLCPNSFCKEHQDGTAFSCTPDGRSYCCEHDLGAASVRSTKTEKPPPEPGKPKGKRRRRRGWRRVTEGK
FN deposition inh: inhibitors of fibronectin matrix deposition, primary screen, AH1F cells, Alexa488-fibronectin fluorescence, plate reader | AH1F fibroblasts, overnight | inhibition, % at 12.6 µM | 350,000 compounds, 0.086% hits;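 active means mean inhibition across replicates of 30% or more, regardless of how many single replicates reach that level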;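 further: positive control wells lacked labelled fibronectin entirely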
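Test system: AH1F fibroblast monolayer depositing Alexa488-labelled fibronectin into matrix. Input: 10000 cells per well. Technique: fluorescence, ex 485 nm, em 525 nm. Buffer or medium: DMEM plus 2% serum, read in PBS. Timing: 1 h cell adhesion before compound, then overnight fibronectin incubation. Compound: single dose, pinned. Read-out basis: inhibition from reduced deposited-fibronectin fluorescence.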
RAD54 branch: inhibitors of human RAD54 branch migration, primary screen, biochemical, fluorescence, single point | DNA repair and recombination protein RAD54-like (Homo sapiens), Q92698 | RAD54 Holliday junction branch migration, FAM/BHQ fluorescence | inhibition, % at 10.4 µM | 360,000 compounds, 0.14% hits | AID 602329, 2012;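 active means mean normalized replicate activity at least 40 and at least half of replicates scoring 40 or more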;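 further: 0% = median of neutral control wells and 100% = median of positive control wells; inhibitors cause a drop in the FAM fluorescence signal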
MLL AF4-AF9 inh: inhibitors of AF4 peptide binding to AF9, primary screen, biochemical, AlphaScreen, biotin-AF4 peptide, FLAG-AF9, single point; Protein AF-9 (Homo sapiens), P42568; inhibition, % at 10 µM; 350,000 compounds, 0.47% hits; AID 651704, 2012;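 active means every replicate reaching a set inhibition limit, whatever the replicate mean, cut at about 25% in these data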;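 further: 0% = plate neutral control median and 100% = total signal loss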
RAD52 anneal inh: RAD52 DNA annealing inhibitors, primary screen, biochemical, FRET, single point, set 2 | DNA repair protein RAD52 homolog (Homo sapiens), P43351 | AID 651710, 2012 | inhibition, % at 18.7 µM | recombinant RAD52 DNA annealing, FRET fluorescence | 360,000 compounds, 0.46% hits;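 active means every replicate showing at least 50% inhibition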
N-glyco inh: increase of ERlucT glycosylation luciferase signal, primary screen, N-linked glycosylation inhibitor project, D54 ERlucT cells, luminescence, set 2. reporter increase, % at 12.5 µM. D54 ERlucT glycosylation luciferase reporter, 24 h; percent of 100 nM tunicamycin response. 360,000 compounds, 0.23% hits;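 active means mean luciferase reporter signal, scaled so untreated is 0 and the glycosylation-blocking control 100, at or above a set limit in every replicate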;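 further: luciferase carries N-glycosylation sites so blocking glycosylation raises the light; 0% = median of neutral control wells and 100% = median of 100 nM tunicamycin wells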
Alpha artifact: AlphaScreen signal interference with preloaded methylated product, dose response, artefact control for NSD2 inhibitor project, biochemical, cherry-picked samples | AlphaScreen artifact counterscreen, preloaded methylated H4 peptide | AID 1053174, 2014 | shares compounds with NSD2 inh | 1,500 compounds, 9.4% hits | AC35, µM (titrated, usually from 10 µM), inactives show at the highest dose activity change, negative = signal loss; call rule not given here
Active calls of the source: *; ? = inconclusive; . = not tested or not shown.

SMILES	NSD2 inh	FN deposition inh	RAD54 branch	MLL AF4-AF9 inh	RAD52 anneal inh	N-glyco inh	Alpha artifact
CCOc1ccc(N)cc1OC	56*	-5	13	15	31	6	0%
N#C/C(=C\c1ccc(O)cc1)C(=O)NCc1ccccc1	-1	-3	2	-2	-26	3	.
CC12CC3(C)CC(C)(C1)CC(C(=O)NC1=NCCS1)(C2)C3	121*	.	6	.	.	0	-4%
CCOc1ccc2nc(SCC(=O)NCc3ccco3)sc2c1	129*	-4	3	.	.	-1	-2%
CCCN(CCC)CCCNC(=O)c1cn(CC)c2ccc(S(=O)(=O)N3CCc4ccccc4C3)cc2c1=O	50*	.	3	5	5	-6	2%
O=C1Nc2ccccc2/C1=N\N=C\c1ccc(O)c(O)c1	119*	7	2	20	-2	-1	3µM*
C/C(CC(=O)Nc1ccccn1)=N\NC(=O)C(=O)Nc1cccc(C)c1	2	.	-6	.	.	1	.
C[C@H](CO)N1C[C@H](C)[C@@H](CN(C)C(=O)Cc2ccccc2)OCCCC[C@H](C)Oc2ccc(NC(=O)CCC(F)(F)F)cc2C1=O	.	-10	-6	.	.	.	.
CC(=O)N(C)C[C@H]1Oc2c(N)cccc2C(=O)N(C)C[C@@H]1C	.	0	.	.	.	.	.
O=C(NC1(O)C(=O)c2ccccc2C1=O)c1c(Cl)cccc1Cl	111*	5	-9	-5	11	1	1%
Cc1cc(-c2ccccc2)nc(N/N=C/c2ccc(O)cc2)n1	.	1	-2	1	-7	5	.
O=C1NC(=S)S/C1=C\c1cc2ccccc2nc1N1CCCCC1	83*	0	-6	3	-176	1	-9%
C[C@@H]1CCCCO[C@@H](CN(C)Cc2ccncc2)[C@H](C)CN([C@@H](C)CO)C(=O)c2cc(NS(=O)(=O)c3cn(C)cn3)ccc2O1	.	.	-5	0	4	.	.
COc1ccc(C(=O)Nc2nc3c(s2)Cc2cc(OC)ccc2-3)cc1	12	.	-1	.	.	-1	.
Cn1c(=O)c2c(nc(CN3CCc4ccccc4C3)n2CCc2ccccc2)n(C)c1=O	69*	.	.	.	.	.	-4%
CC(C)Cn1c(N)c(C(=O)COC(=O)c2ccc([N+](=O)[O-])o2)c(=O)n(C)c1=O	99*	13	.	4	-5	6	-4%
CCOc1ccc(C(=O)OCCN(CC)CC)cc1	6	.	-4	.	.	-4	.
C[C@@H]1CCCCO[C@@H](CN(C)C(=O)C2CCCCC2)[C@H](C)CN([C@@H](C)CO)C(=O)c2cc(NS(=O)(=O)c3ccc(Cl)cc3)ccc2O1	.	-10	0	0	8	.	.
O=C(CCCN1C(=O)/C(=C/c2cccs2)SC1=S)Nc1ccc(O)c(C(=O)O)c1	53*	.	.	.	.	.	-14%
CC(C)NCC#CCOc1ccc(Cl)cc1	53*	-4	.	-1	-11	1	-3%
CCCc1[nH]n(-c2nc3ccccc3s2)c(=O)c1C=NCCCN(CC)CC	54*	-5	.	1	-12	0	1%
CCN1CCN(Cc2nc(N)nc(Nc3ccc(C)c(C)c3)n2)CC1	95*	-6	-2	.	.	0	4%
NC1=C(Br)C(=O)c2ncccc2C1=O	101*	9	.	-2	6	-20	5%
C[C@H]1CN([C@@H](C)CO)S(=O)(=O)c2ccc(C3=CCCCC3)cc2O[C@@H]1CN(C)C(=O)C1CC1	.	.	5	0	-5	.	.
O=C(CN(C(=O)c1csnn1)c1cccc2ccccc12)NCc1ccccc1	96*	-6	5	5	-13	0	1%
SMILES	NSD2 inh	FN deposition inh	RAD54 branch	MLL AF4-AF9 inh	RAD52 anneal inh	N-glyco inh	Alpha artifact
COc1ccc(C)cc1NC(=O)CCNC(=O)Cn1cnc2ccccc2c1=O	90*	2	-4	2	6	4	-1%
O=C(C[C@@H]1CC[C@H](NC(=O)C2CCOCC2)[C@H](CO)O1)NCc1ccncc1	.	.	.	-4	-19	.	.
Cc1ccc(C(=O)/C=C\C(=O)c2ccc(C)cc2)cc1	3	6	.	3	-16	19	.
COc1ccc(CNC(=O)c2nnn(-c3cccc(C(F)(F)F)c3)c2N)cc1	51*	-4	-1	3	-7	5	2%
CCCN(CCC)CCNC(=O)c1cc2c(-c3ccccc3F)nn(C)c2s1	53*	-2	.	4	20	-4	-3%
Nc1nc(=S)c2ncn(C3OC(CO)C(O)C3O)c2[nH]1 (centres undefined)	52*	6	13	-2	-7	66*	-9%
C[C@@H]1CN([C@H](C)CO)C(=O)c2cccc(NC(=O)C3CCCCC3)c2O[C@H]1CN(C)S(=O)(=O)c1cccs1	.	.	-8	0	-2	.	.
CS(=O)(=O)c1ccc2c(c1)sc1nc(=O)c(/C=C3/C=CC(=O)C(O)=C3)c(N)n12	119*	-1	.	.	-40	-4	7.1µM*
COC(=O)c1c(SCC(=O)Nc2ccc(C)c(C)c2)nc(=O)[nH]c1C	116*	-2	1	0	-21	3	-3%
CC(C)(C)c1ccc(CS(=O)(=O)CC(O)CN2CCCC2=O)cc1 (centres undefined)	0	15	-7	0	-5	4	.
CC(Nc1nc(-c2ccncc2)nc2ccccc12)c1ccccc1 (centres undefined)	-5	19	0	3	-31	9	.
COc1ccc2c(c1)Cc1sc(NC(=O)c3ccccc3)nc1-2	128*	-2	0	.	.	1	-5%
COc1ccc(-c2nn(-c3ccccc3)cc2C(=O)Nc2ccc(C(=O)O)cc2)cc1	73*	4	-1	1	-20	0	-3%
CN(C)CCn1c(=O)n(-c2ccc(F)cc2)c(=O)c2c3c(sc21)CCCCC3	4	0	.	0	-7	-2	.
Cc1cccc(C(=O)NCc2nnc(SCC(=O)Nc3nnc(C)s3)n2C)c1	90*	7	-4	1	-12	1	-2%
CCC(=O)N1CC2(CN(Cc3ccc(F)cc3)C2)c2c(n(C)c3cc(OC)ccc23)[C@H]1CO	.	6	.	5	17	.	.
COc1ccc(-c2ccc3c(c2)[C@H]2[C@H](CCN2C(=O)C2CC2)[C@@H](CO)N3C)cc1	.	8	-9	?	13	.	.
O=C(CSc1nc2ccccc2c(=O)n1-c1ccc(F)cc1F)Nc1ccc2c(c1)CCC2	-2	.	.	3	-9	-12	.
COc1ccc(NC(=O)N(C)C[C@H]2Oc3c(NS(C)(=O)=O)cccc3C(=O)N([C@@H](C)CO)C[C@H]2C)cc1	.	.	3	-1	10	.	.
